≈ marks a conversion by molar mass, not a printed value.
Test system: Candida albicans
Experiment: In vitro inhibitory activity against Candida albicans
Assay type: functional, organism-based
Conditions: not given
Summary of the method: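 Microbroth dilution; C. albicans ATCC 36082, inoculum 10³ cfu/mL in YNB medium (yeast-nitrogen base 6.7 g/L, glucose 10 g/L, pH 7). Incubated 24 h at 37 °C; growth read photo-/nephelometrically at 360 nm; IC₅₀ determined.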

For C=C1C[C@@H](CO)[C@@H](N)C1, the IC50 was greater than 256 mg/L.
C=C1CC[C@H](N)[C@H](C(=O)O)C1.Cl gave an IC50 greater than 256 mg/L.
With CCCC(N)CC(=O)O.Cl (configuration not stated) the IC50 was greater than 256 mg/L.
C=C1C[C@@H](C(=O)O)[C@H]1N.Cl gave an IC50 greater than 256 mg/L.
Cl.Cl.N[C@H]1CCN[C@H]1C(=O)O gave an IC50 greater than 256 mg/L.
For C=C1C[C@H](N)[C@@H]1C(=O)O.Cl, the IC50 was greater than 256 mg/L.
In the case of Cl.N[C@H]1CCC[C@H]1S(=O)(=O)O, the IC50 is reported as greater than 256 mg/L.
Molecule Cl.N[C@H]1CCC[C@H]1P(=O)(O)O has an IC50 greater than 256 mg/L.
With Cl.N[C@H]1CCS[C@H]1C(=O)O the IC50 was greater than 256 mg/L.

Compared with CC1CC[C@@H](C(=O)O)[C@H]1N.Cl (some centres not stated), CC1CC[C@H](N)[C@@H]1C(=O)O.Cl (single isomer, unassigned; Diastereomer B) is 8-fold lower in IC50: 128 mg/L for the first, 16 mg/L for the second.

Cl.N[C@H]1CC=CC[C@H]1C(=O)O and Cl.N[C@H]1CC[C@H]1C(=O)O are the same in IC50: 128 mg/L for the first, 128 mg/L for the second.

First: Cl.Cl.NC1C[C@H](N)[C@H](C(=O)O)C1 (mixture of isomers)
Second: Cl.N[C@H]1CC(O)C[C@H]1C(=O)O (some centres not stated)
The IC50 of the first is 2-fold lower: 64 mg/L for the first, 128 mg/L for the second.

C=C=C1C[C@H](N)[C@H](C(=O)O)C1.Cl and C=C1C[C@H](C(=O)O)[C@@H](N)C1.Cl are the same in IC50: 128 mg/L for the first, 128 mg/L for the second.

Compared with C[C@]1(N)CCC[C@H]1C(=O)O.Cl, Cl.N[C@H]1CCCC[C@H]1C(=O)O is 2-fold higher in IC50: 64 mg/L for the first, 128 mg/L for the second.

C=C1C[C@H](NCC)[C@H](C(=O)O)C1 and C=C1C[C@@H](N)[C@@H](C(=O)O)C1.Cl are the same in IC50: 128 mg/L (≈ 756 µM) for the first, 128 mg/L for the second.

Going from Cl.N[C@H]1CC(F)(F)C[C@H]1C(=O)O to CC1(C)C[C@H](N)[C@H](C(=O)O)C1.Cl, the IC50 rises from 128 mg/L to 256 mg/L (2-fold).

Going from C=C1C[C@@H](C(=O)O)[C@@H](N)C1C.Cl (mixture of isomers) to C=C1C[C@H](N)[C@H](C(=O)O)C1C.Cl (some centres not stated), the IC50 rises from 64 mg/L to 128 mg/L (2-fold).

Compared with C=CC1C[C@H](N)[C@H](C(=O)O)C1.Cl (some centres not stated), N[C@H]1CSC[C@H]1C(=O)O is 2-fold lower in IC50: 128 mg/L for the first, 64 mg/L (≈ 435 µM) for the second.

Going from Cl.N[C@H]1C=CCO[C@H]1C(=O)O to CCCC/C=C1/C[C@H](N)[C@H](C(=O)O)C1.Cl, the IC50 rises from 64 mg/L to 128 mg/L (2-fold).

C=C1C[C@H](N)[C@H](c2nnn[nH]2)C1.Cl gave an IC50 of 128 mg/L.

Same assay, conditions: Candida albicans; read-out: IC50

First: C=C1CN[C@H](C(=O)O)C1.Cl
Second: C=C1C[C@H](N)[C@H](C(=O)O)C1 [ICOFUNGIPEN]
The IC50 of the first is 250-fold higher: 32 mg/L for the first, 0.13 mg/L (≈ 0.921 µM) for the second.

First: Cl.N[C@H]1CCC[C@H]1C(=O)O
Second: C=C1CC[C@@H](C(=O)O)[C@@H](N)C1.Cl
The IC50 of the first is 120-fold lower: 0.13 mg/L for the first, 16 mg/L for the second.

Going from CC1=C[C@H](N)[C@H](C(=O)O)C1.Cl to CC1=C[C@@H](C(=O)O)[C@@H](N)C1.Cl, the IC50 rises from 8 mg/L to 32 mg/L (4-fold).

First: C=C1CC[C@@H](C(=O)O)[C@H]1N.Cl
Second: CC1CC[C@H](N)[C@@H]1C(=O)O.Cl (stereo in doubt)
The IC50 of the first is 4-fold higher: 32 mg/L for the first, 8 mg/L for the second.

Going from CC1C[C@H](N)[C@H](C(=O)O)C1.Cl (mixture of isomers) to N[C@H]1COC[C@H]1C(=O)O, the IC50 rises from 4 mg/L to 32 mg/L (≈ 244 µM) (8-fold).

C=C1C[C@H](N)[C@H](C(=O)NO)C1 and C=C1C[C@H](N)[C@H](C(=O)NC)C1.Cl are the same in IC50: 32 mg/L (≈ 205 µM) for the first, 32 mg/L for the second.

Cl.N[C@H]1CC2(C[C@H]1C(=O)O)OCCO2 and N[C@H]1CC2(CC2)C[C@H]1C(=O)O are the same in IC50: 32 mg/L for the first, 32 mg/L (≈ 206 µM) for the second.

First: C=C1C[C@H](NC(=O)[C@@H](N)CC(C)C)[C@H](C(=O)O)C1.Cl
Second: C=C1C[C@H](N)[C@H](C(=O)N[C@H](CC(C)C)C(=O)O)C1.Cl
The IC50 of the first is 8-fold lower: 2 mg/L for the first, 16 mg/L for the second.

Compared with C=C1C[C@H](N)[C@H](C(=O)OC)C1.Cl, C=C1C[C@H](NC(=O)OC(C)(C)C)[C@H](C(=O)O)C1 is 8-fold higher in IC50: 2 mg/L for the first, 16 mg/L (≈ 66.3 µM) for the second.

Compared with Cl.N[C@H]1C=CCC[C@H]1C(=O)O, Cl.N[C@H]1C=CC[C@H]1C(=O)O is 17-fold higher in IC50: 0.03 mg/L for the first, 0.5 mg/L for the second.

First: CC1C=C(C(=O)O)C(N)C1.Cl (configuration not stated)
Second: N[C@H]1CCC[C@H]1C(F)(F)F
The IC50 of the first is 16-fold higher: 16 mg/L for the first, 1 mg/L (≈ 6.53 µM) for the second.

From ChEMBL document CHEMBL1136549, “Novel antifungal beta-amino acids: synthesis and activity against Candida albicans” (Bioorg Med Chem Lett, 2003)
